According to ChEMBL document CHEMBL3286335, “Synthesis of 2,3,6-trideoxy sugar triazole hybrids as potential new broad spectrum antimicrobial agents” (Eur J Med Chem, 2014):
Converted amounts (≈) assume the structure as drawn.

What was measured:
Candida albicans = assay: Antimicrobial activity against Candida albicans after 48 hrs by microbroth dilution method; type: functional
Method in brief: (§1)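 Broth microdilution per NCCLS guidelines. Bacteria in Mueller-Hinton broth; fungi in MOPS-buffered RPMI 1640. Test compounds at 50-0.36 µg/mL, standard drugs over 32-0.0018 µg/mL. Inoculum 1-5 × 10^3 cells/mL, 35 °C in a moist chamber. A492 read at 24 h for bacteria, 48 h for C. albicans, 72 h for A. fumigatus, C. neoformans and S. schenckii, 96 h for T. mentagrophytes. MIC taken as 90% growth inhibition relative to growth control.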

Staphylococcus aureus [1] = assay: Antimicrobial activity against Staphylococcus aureus ATCC 25923 after 24 hrs by microbroth dilution method; type: functional; details: ATCC 25923, 24 h; method in brief: as §1
Aspergillus fumigatus = assay: Antimicrobial activity against Aspergillus fumigatus after 72 hrs by microbroth dilution method; type: functional; method in brief: as §1
Staphylococcus aureus [2] = assay: Antimicrobial activity against vancomycin-resistant Staphylococcus aureus after 24 hrs by microbroth dilution method; type: functional
Method in brief: (§2)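 Microbroth dilution in Mueller Hinton broth, following NCCLS guidelines. Test compounds were run at 50-0.36 µg/mL against an initial inoculum of 1-5 × 10^3 cells/mL. Plates were incubated in a moist chamber at 35 °C, and absorbance at 492 nm was read after 24 h. MIC was taken as 90% growth inhibition relative to the growth control.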

[3] = system: Trichophyton mentagrophytes; assay: Antimicrobial activity against Trichophyton mentagrophytes after 96 hrs by microbroth dilution method; type: functional; method in brief: as §1
Sporothrix schenckii = assay: Antimicrobial activity against Sporothrix schenckii after 72 hrs by microbroth dilution method; type: functional; method in brief: as §1
Staphylococcus aureus [4] = assay: Antimicrobial activity against methicillin-resistant Staphylococcus aureus after 24 hrs by microbroth dilution method; type: functional; method in brief: as §2
Escherichia coli = assay: Antimicrobial activity against Escherichia coli ATCC 9637 after 24 hrs by microbroth dilution method; type: functional; details: ATCC 9637, 24 h; method in brief: as §1
Klebsiella pneumoniae = assay: Antimicrobial activity against Klebsiella pneumoniae ATCC 27736 after 24 hrs by microbroth dilution method; type: functional; details: ATCC 27736, 24 h; method in brief: as §1
Cryptococcus neoformans = assay: Antimicrobial activity against Cryptococcus neoformans after 72 hrs by microbroth dilution method; type: functional; method in brief: as §1
Pseudomonas aeruginosa = assay: Antimicrobial activity against Pseudomonas aeruginosa ATCC BAA-427 after 24 hrs by microbroth dilution method; type: functional; details: ATCC BAA-427, 24 h; method in brief: as §1
L929 [5] = assay: Cytotoxicity against mouse L929 cells assessed as change in morphology at MIC after 24 hrs using Giemsa staining by phase contrast microscopy; type: cell-based; details: l929, 24 h
Method in brief: (§3)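 Mouse fibroblast L929 cells grown in DMEM with 10% FBS and antibiotic/antimycotic at 37 °C, 5% CO2. Medium switched to serum-free DMEM at 90% confluency, then compounds added (DMSO stocks) for 24 h. Cells fixed, stained with Giemsa for 30 min at 37 °C, washed with PBS, air dried and examined by phase-contrast microscopy.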

L929 [6] = assay: Cytotoxicity against mouse L929 cells assessed as change in morphology at 50 ug/ml after 24 hrs using Giemsa staining by phase contrast microscopy; type: cell-based; details: l929, 24 h; method in brief: as §3
L929 [7] = assay: Cytotoxicity against mouse L929 cells assessed as reduction in cell viability after 24 hrs by MTT assay; type: cell-based; details: l929, 24 h
Method in brief: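 L929 fibroblasts in DMEM with 10% FBS at 37 °C, 5% CO2. Seeded at 1×10^3 cells per well, switched to serum-free DMEM at 90% confluency. Compounds from 1 mg/mL DMSO stocks tested at nine twofold dilutions for 24 h. MTT readout: viability = (A570−A630) sample / (A570−A630) control × 100.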

Structure (SMILES) | MIC (Candida albicans) [µg/mL] | MIC (Staphylococcus aureus [1]) [µg/mL] | MIC (Aspergillus fumigatus) [µg/mL] | MIC (Staphylococcus aureus [2]) [µg/mL] | MIC [3] [µg/mL] | MIC (Sporothrix schenckii) [µg/mL] | MIC (Staphylococcus aureus [4]) [µg/mL] | MIC (Escherichia coli) [µg/mL] | MIC (Klebsiella pneumoniae) [µg/mL] | MIC (Cryptococcus neoformans) [µg/mL] | MIC (Pseudomonas aeruginosa) [µg/mL] | Activity (L929 [5]) | Activity (L929 [6]) | Activity (L929 [7])
CC(C)CCO[C@@H]1C=CC(=O)[C@@H](Cn2cc(CCCCOC(=O)C(C)(C)C)nn2)O1 | > 50 | 12.5 (≈ 29.7 µM) | 25 (≈ 59.3 µM) | > 50 | 25 (≈ 59.3 µM) | 12.5 (≈ 29.7 µM) | > 50 | 50 (≈ 119 µM) | 12.5 (≈ 29.7 µM) | 50 (≈ 119 µM) | 50 (≈ 119 µM) | – | – | –
CC(C)CCO[C@@H]1C=CC(=O)[C@@H](Cn2cc(C3CC3)nn2)O1 | 12.5 (≈ 40.9 µM) | 6.25 (≈ 20.5 µM) | > 50 | > 50 | 6.25 (≈ 20.5 µM) | 12.5 (≈ 40.9 µM) | > 50 | > 50 | > 50 | 25 (≈ 81.9 µM) | > 50 | – | – | –
CC(C)CCO[C@@H]1C=CC(=O)[C@@H](Cn2cc(CCBr)nn2)O1 | 12.5 (≈ 33.6 µM) | 12.5 (≈ 33.6 µM) | 50 (≈ 134 µM) | > 50 | 6.25 (≈ 16.8 µM) | 25 (≈ 67.2 µM) | > 50 | > 50 | 50 (≈ 134 µM) | 12.5 (≈ 33.6 µM) | > 50 | – | – | –
CCCCCc1cn(C[C@H]2O[C@H](OCCC(C)C)C=CC2=O)nn1 | > 50 | 3.12 (≈ 9.3 µM) | > 50 | 6.25 (≈ 18.6 µM) | 3.12 (≈ 9.3 µM) | 12.5 (≈ 37.3 µM) | 6.25 (≈ 18.6 µM) | > 50 | 3.12 (≈ 9.3 µM) | > 50 | > 50 | Non-toxic | Toxic | Dose-dependent effect
CC(C)CCO[C@@H]1C=CC(=O)[C@@H](Cn2cc(CCCC=O)nn2)O1 | > 50 | > 50 | > 50 | > 50 | 25 (≈ 74.5 µM) | 12.5 (≈ 37.3 µM) | > 50 | > 50 | 50 (≈ 149 µM) | > 50 | > 50 | – | – | –
Clc1ccccc1C(c1ccccc1)(c1ccccc1)n1ccnc1 [CLOTRIMAZOLE] | 0.25 (≈ 0.725 µM) | – | 8 (≈ 23.2 µM) | – | 2 (≈ 5.8 µM) | 4 (≈ 11.6 µM) | – | – | – | 0.25 (≈ 0.725 µM) | – | – | – | –
COc1cccc(OC)c1C(=O)N[C@@H]1C(=O)N2[C@@H]1SC(C)(C)[C@@H]2C(=O)O [METHICILLIN] | – | 0.04 (≈ 0.105 µM) | – | – | – | – | – | 50 (≈ 131 µM) | 6.25 (≈ 16.4 µM) | – | > 50 | – | – | –
CC1(C)S[C@@H]2[C@H](NC(=O)[C@H](N)c3ccccc3)C(=O)N2[C@H]1C(=O)O [AMPICILLIN] | – | 12.5 (≈ 35.8 µM) | – | 0.78 (≈ 2.23 µM) | – | – | 0.78 (≈ 2.23 µM) | 50 (≈ 143 µM) | 12.5 (≈ 35.8 µM) | – | > 50 | – | – | –
CC(C)CCO[C@@H]1C=CC(=O)[C@@H](Cn2cc(C3CCCC3)nn2)O1 | 25 (≈ 75 µM) | 50 (≈ 150 µM) | 50 (≈ 150 µM) | > 50 | 50 (≈ 150 µM) | 50 (≈ 150 µM) | > 50 | 50 (≈ 150 µM) | 50 (≈ 150 µM) | 50 (≈ 150 µM) | 50 (≈ 150 µM) | – | – | –
CC(C)CCO[C@@H]1C=CC(=O)[C@@H](Cn2cc(CCn3cc(-c4ccccc4)nn3)nn2)O1 | 50 (≈ 115 µM) | 50 (≈ 115 µM) | > 50 | > 50 | 50 (≈ 115 µM) | 50 (≈ 115 µM) | > 50 | > 50 | > 50 | 50 (≈ 115 µM) | > 50 | – | – | –
CC(C)CCO[C@@H]1C=CC(=O)[C@@H](Cn2cc(-c3ccccc3)nn2)O1 | 12.5 (≈ 36.6 µM) | 6.25 (≈ 18.3 µM) | 50 (≈ 146 µM) | 12.5 (≈ 36.6 µM) | 50 (≈ 146 µM) | 12.5 (≈ 36.6 µM) | 12.5 (≈ 36.6 µM) | 50 (≈ 146 µM) | 3.12 (≈ 9.14 µM) | 25 (≈ 73.2 µM) | 50 (≈ 146 µM) | Non-toxic | Toxic | Dose-dependent effect
O=C(O)c1cn(C2CC2)c2cc(N3CCNCC3)c(F)cc2c1=O [CIPROFLOXACIN] | – | 0.09 (≈ 0.272 µM) | – | 0.38 (≈ 1.15 µM) | – | – | 0.38 (≈ 1.15 µM) | – | 0.01 (≈ 0.0302 µM) | – | 0.09 (≈ 0.272 µM) | – | – | –
CCCCCCCCc1cn(C[C@H]2O[C@H](OCCC(C)C)C=C[C@@H]2O)nn1 | > 50 | > 50 | > 50 | > 50 | 50 (≈ 132 µM) | > 50 | > 50 | > 50 | > 50 | 25 (≈ 65.9 µM) | > 50 | – | – | –
